Experimental data published in ChEMBL document CHEMBL3352313 (J Med Chem, 2014).

How the values were obtained:
[1] = target: T1, Muscarinic acetylcholine receptor M5 (Homo sapiens, UniProt P08912); assay: Positive allosteric modulator activity at human muscarinic acetylcholine receptor subtype 5 expressed in CHO cells by calcium mobilization assay; assay type: functional, cell-based
T1 sequence (P08912 whole entry): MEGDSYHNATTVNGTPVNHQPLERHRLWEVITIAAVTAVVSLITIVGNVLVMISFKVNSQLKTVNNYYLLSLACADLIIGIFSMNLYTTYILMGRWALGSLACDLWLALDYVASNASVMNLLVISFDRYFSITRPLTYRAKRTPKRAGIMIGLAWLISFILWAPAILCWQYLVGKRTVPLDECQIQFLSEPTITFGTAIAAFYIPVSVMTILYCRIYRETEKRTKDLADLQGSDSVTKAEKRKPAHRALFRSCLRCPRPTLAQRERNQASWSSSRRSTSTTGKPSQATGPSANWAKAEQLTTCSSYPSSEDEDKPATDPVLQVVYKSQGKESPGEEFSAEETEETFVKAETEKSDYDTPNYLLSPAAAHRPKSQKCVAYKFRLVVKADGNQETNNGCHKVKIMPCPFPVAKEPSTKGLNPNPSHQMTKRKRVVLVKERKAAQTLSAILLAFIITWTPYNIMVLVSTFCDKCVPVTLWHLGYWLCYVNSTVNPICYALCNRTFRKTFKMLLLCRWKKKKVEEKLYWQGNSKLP

[2] = target: T2, Muscarinic acetylcholine receptor M5 (Homo sapiens) (UniProt P08912); assay: Positive allosteric modulator activity at human muscarinic acetylcholine receptor subtype 5 expressed in CHO cells by calcium mobilization assay relative to acetylcholine; assay type: functional, cell-based
T2 sequence (whole entry): T1 sequence (P08912 whole entry)

[3] = target: T2, Muscarinic acetylcholine receptor M5 (Homo sapiens); assay: Positive allosteric modulator activity at human muscarinic acetylcholine receptor subtype 5 expressed in CHO cells assessed as fold shift in acetylcholine-induced response at 10 uM by calcium mobilization assay; assay type: functional, cell-based
Outline: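 In hM5 CHO cells by calcium mobilization, PAM at a fixed 10 μM or vehicle is added before an ACh concentration-response curve. Fold shift is the ratio of ACh potency without PAM to potency with PAM.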

[4] = Intrinsic clearance in rat liver microsomes; assay type: ADME; conditions: read-out: CLH
Outline: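 Microsomal intrinsic clearance, used in the well-stirred model of organ clearance, not corrected for plasma fraction unbound, to predict hepatic clearance.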

[5] = target: T2, Muscarinic acetylcholine receptor M5 (Homo sapiens); assay: Displacement of [3H]NMS from human muscarinic acetylcholine receptor subtype 5 expressed in CHO cell membranes assessed as radioligand binding level by scintillation counting method

Row | SMILES | EC50 ([1]; read-out: EC50) | %max [2] | also measured
1 | CCN(C(=O)C1CCN(S(=O)(=O)c2ccc3occc3c2)CC1)[C@H](C)c1ccccc1 | 930 nM | 80% | 
2 | CCN(Cc1ccccc1)C(=O)C1CCN(S(=O)(=O)c2ccc3[nH]ncc3c2)CC1 | 1600 nM | 86% | fold change (FC) [3]: 5.4
3 | CCN(Cc1ccccc1F)C(=O)C1CCN(S(=O)(=O)c2ccc3cn[nH]c3c2)CC1 | 2100 nM | 84% | 
4 | CCN(Cc1ccccc1OC)C(=O)C1CCN(S(=O)(=O)c2ccc3cn[nH]c3c2)CC1 | 750 nM | 92% | 
5 | C=CCN(Cc1ccccc1C(F)(F)F)C(=O)C1CCN(S(=O)(=O)c2ccc3[nH]ncc3c2)CC1 | 1800 nM | 79% | 
6 | CCN(C(=O)C1CCN(S(=O)(=O)c2ccc(OC)cc2)CC1)[C@@H](C)c1ccccc1 |  |  | EC50 ([1]; cho): Not Active
7 | CCN(Cc1ccccc1Cl)C(=O)C1CCN(S(=O)(=O)c2ccc3[nH]ncc3c2)CC1 | 350 nM | 78% | 
8 | CCN(Cc1cccc(C(F)(F)F)c1)C(=O)C1CCN(S(=O)(=O)c2ccc3cn[nH]c3c2)CC1 | 5600 nM | 59% | 
9 | O=C(C1CCN(S(=O)(=O)c2ccc3[nH]ncc3c2)CC1)N(Cc1ccccc1C(F)(F)F)C1CC1 |  |  | EC50 ([1]; cho): Not Active
10 | CCN(Cc1ccccc1)C(=O)C1CCN(S(=O)(=O)c2ccccc2)CC1 | 6200 nM | 69% | 
11 | O=C(C1CCN(S(=O)(=O)c2ccc3[nH]ncc3c2)CC1)N(CCO)Cc1ccccc1C(F)(F)F | > 10000 nM | 60% | 
12 | O=C(C1CCN(S(=O)(=O)c2ccc3[nH]ncc3c2)CC1)N(CCF)Cc1ccccc1C(F)(F)F | 1300 nM | 95% | 
13 | CCN(Cc1ccccc1)C(=O)C1CCN(S(=O)(=O)c2cccnc2)CC1 | > 10000 nM |  | 
14 | CCN(Cc1ccccc1)C(=O)C1CCN(S(=O)(=O)c2cccc3nsnc23)CC1 | > 10000 nM |  | 
15 | CCN(Cc1ccccc1)C(=O)C1CCN(S(=O)(=O)c2ccc(OC)cc2)CC1 | 3300 nM | 84% | 
16 | O=C(C1CCN(S(=O)(=O)c2ccc3[nH]ncc3c2)CC1)N(Cc1ccccc1C(F)(F)F)CC1CCC1 | 130 nM | 103% | CLint scaled [4]: > 500 mL/min/kg
17 | CCN(Cc1ccccc1)C(=O)C1CCN(S(=O)(=O)c2ccccn2)CC1 | > 10000 nM |  | 
18 | CC(C)(C)CN(Cc1ccccc1C(F)(F)F)C(=O)C1CCN(S(=O)(=O)c2ccc3[nH]ncc3c2)CC1 | 120 nM | 104% | CLint scaled [4]: > 500 mL/min/kg
19 | CCN(Cc1cccc(Cl)c1)C(=O)C1CCN(S(=O)(=O)c2ccc3cn[nH]c3c2)CC1 | 1600 nM | 77% | 
20 | CCN(Cc1cccc(OC)c1)C(=O)C1CCN(S(=O)(=O)c2ccc3cn[nH]c3c2)CC1 | 2600 nM | 85% | 
21 | CCN(Cc1ccccc1)C(=O)C1CCN(S(=O)(=O)c2c(C)noc2C)CC1 | > 10000 nM |  | 
22 | CCN(Cc1ccccc1)C(=O)C1CCN(S(=O)(=O)c2ccc3cccnc3c2)CC1 | > 10000 nM | 66% | 
23 | CCN(Cc1ccccc1)C(=O)C1CCN(S(=O)(=O)c2ccc(C(F)(F)F)nc2)CC1 | > 10000 nM |  | 
24 | CCN(Cc1ccccc1)C(=O)C1CCN(S(=O)(=O)c2ccc(OC)c(OC)c2)CC1 | > 10000 nM | 57% | 
25 | CC(C)N(Cc1ccccc1C(F)(F)F)C(=O)C1CCN(S(=O)(=O)c2ccc3[nH]ncc3c2)CC1 | > 10000 nM | 54% | 
26 | CCN(Cc1ccc(F)cc1)C(=O)C1CCN(S(=O)(=O)c2ccc3cn[nH]c3c2)CC1 | > 10000 nM | 55% | 
27 | CCN(C(=O)C1CCN(S(=O)(=O)c2ccc3cn[nH]c3c2)CC1)[C@H](C)c1ccccc1 | 760 nM | 87% | 

Row | SMILES | EC50 ([1]; read-out: EC50) | %max [2] | also measured
28 | CCN(Cc1cccc(F)c1)C(=O)C1CCN(S(=O)(=O)c2ccc3cn[nH]c3c2)CC1 | 1500 nM | 89% | 
29 | CCN(Cc1ccc(C(F)(F)F)cc1)C(=O)C1CCN(S(=O)(=O)c2ccc3cn[nH]c3c2)CC1 |  |  | EC50 ([1]; cho): Not Active
30 | CCN(Cc1ccccc1)C(=O)C1CCN(S(=O)(=O)c2ccccc2OC)CC1 | > 10000 nM |  | 
31 | O=C(C1CCN(S(=O)(=O)c2ccc3[nH]ncc3c2)CC1)N(Cc1ccccc1C(F)(F)F)C1CCC1 | 1800 nM | 84% | 
32 | CCN(Cc1ccccc1)C(=O)C1CCN(S(=O)(=O)c2ccc3c(c2)OCCO3)CC1 |  |  | fold change (FC) [3]: 2.3
33 | CCCN(Cc1ccccc1C(F)(F)F)C(=O)C1CCN(S(=O)(=O)c2ccc3[nH]ncc3c2)CC1 | 160 nM | 94% | 
34 | CCN(Cc1ccccc1)C(=O)C1CCN(S(=O)(=O)c2cccc(OC)c2)CC1 | 3100 nM | 77% | 
35 | CCN(Cc1cccc(C)c1)C(=O)C1CCN(S(=O)(=O)c2ccc3cn[nH]c3c2)CC1 | 870 nM | 78% | 
36 | CCN(Cc1ccccc1)C(=O)C1CCN(S(=O)(=O)c2ccncc2)CC1 | > 10000 nM |  | 
37 | O=C(C1CCN(S(=O)(=O)c2ccc3[nH]ncc3c2)CC1)N(Cc1ccccc1C(F)(F)F)CC1CC1 | 120 nM | 102% | CLint scaled [4]: > 500 mL/min/kg
38 | CCN(Cc1ccccc1)C(=O)C1CCN(S(=O)(=O)c2ccc3cn[nH]c3c2)CC1 | 1700 nM | 86% | fold change (FC) [3]: 4.8
39 | CCN(Cc1ccccc1)C(=O)C1CCN(S(=O)(=O)c2cccc3c2OCCO3)CC1 | > 10000 nM | 53% | 
40 | CCC(C)N(Cc1ccccc1C(F)(F)F)C(=O)C1CCN(S(=O)(=O)c2ccc3[nH]ncc3c2)CC1 (stereo unspecified) | 150 nM | 100% | 
41 | CCN(C(=O)C1CCN(S(=O)(=O)c2ccc3c(c2)CCC3)CC1)[C@H](C)c1ccccc1 | 730 nM | 97% | 
42 | CCN(Cc1ccccc1)C(=O)C1CCN(S(=O)(=O)c2ccc3occc3c2)CC1 | 2400 nM | 80% | 
43 | CCN(Cc1ccccc1Cl)C(=O)C1CCN(S(=O)(=O)c2ccc3cn[nH]c3c2)CC1 | 640 nM | 93% | 
44 | CCN(Cc1ccccc1)C(=O)C1CCN(S(=O)(=O)c2ccc3nsnc3c2)CC1 | 3000 nM | 81% | 
45 | CCN(Cc1ccccc1C)C(=O)C1CCN(S(=O)(=O)c2ccc3cn[nH]c3c2)CC1 | 870 nM | 103% | 
46 | CCN(Cc1ccccc1)C(=O)C1CCN(S(=O)(=O)c2ccc(C)s2)CC1 | > 10000 nM | 64% | 
47 | CN1[C@@H]2CC[C@H]1C[C@@H](OC(=O)C(CO)c1ccccc1)C2 (stereo partly specified) |  |  | %max [5]: 1.8%
48 | CCN(C(=O)C1CCN(S(=O)(=O)c2ccc3[nH]ncc3c2)CC1)[C@H](C)c1ccccc1 | 740 nM | 86% | fold change (FC) [3]: 12
49 | CCN(Cc1ccccc1)C(=O)C1CCN(S(=O)(=O)c2c[nH]cn2)CC1 | > 10000 nM |  | 
50 | CCN(C(=O)C1CCN(S(=O)(=O)c2ccc3c(c2)CCO3)CC1)[C@H](C)c1ccccc1 | 1110 nM | 88% | 
51 | CCN(C(=O)C1CCN(S(=O)(=O)c2ccc(OC)cc2)CC1)[C@H](C)c1ccccc1 | 970 nM | 90% | fold change (FC) [3]: 7
52 | CCN(Cc1ccccc1)C(=O)C1CCN(S(=O)(=O)c2ccc3c(c2)OCO3)CC1 | 7400 nM | 93% | 
53 | CCN(Cc1ccccc1C(F)(F)F)C(=O)C1CCN(S(=O)(=O)c2ccc3cn[nH]c3c2)CC1 | 480 nM | 92% | fold change (FC) [3]: 7
